# Measurements from the RNAGym collection of RNA variant scans (doi:10.1126/science.aae0568).
# Variants at the floor of the assay were thinned out.
# B1: tRNA (parent)
# chain: GUUCCGUUGGCGUAAUGGUAACGCGUCUCCCUCCUAAGGAGAAGACUGCGGGUUCGAGUCCCGUACGGAACG
# Variants of: B1
# Experiment: yeast fitness relative to wild type (ratio to wild type); higher = fitter; tRNA-Arg(CCU), competitive growth, 37 C, YPD
# Outline: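 A pool of Saccharomyces cerevisiae strains, each with a tRNA-Arg(CCU) gene variant at the native genomic locus, was competed in YPD at 37°C for 24 hours across six parallel replicates. The variants had been chemically synthesised at a 3% per-site mutation rate over 69 sites, and gene amplicons before and after competition were read by 100-nucleotide paired-end sequencing. Darwinian fitness relative to wild type rested on changes in genotype frequencies. Genotypes required ≥ 100 starting reads, and estimates < 0.5 were set to 0.5.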
row,Variant,yeast fitness
1,GUUCCGUUGGCGUAAUGGUAACGCGUCUCCCUCCUAAGGAGAAGACUCCGGGUUCGAGUCCCGUACGGUACG [G48C A69U],0.95
2,GUUCCGUUGGCGUAAUGGUAACGCGUCUCCCUCCUAAGGAGAAGACUACGGGUCCGAGUCCCGUACGGCACG [G48A U54C A69C],0.686
3,GUUCCGUUGGCGUAAUGGUAACGCGUCUCCCUCCUAAGGAGAAGACUACGGGUUCGAGUCCUGUACGGAACG [G48A C62U],1.01
4,GUUCCGUUGGCGUAAUGGUAACGCGUCUCCCUCCUAAGGAGAAGACUCCGGGUUCAAGUCACGUACGGAACG [G48C G56A C61A],≤ 0.5
5,GUUCCGUUGGCGUAAUGGUAACGCGUCUCCCUCCUAAGGAGAAGACUACGGGUUCGAGUCCUGUACGGAUCG [G48A C62U A70U],0.824
6,GUUCCGUUGGCGUAAUGGUAACGCGUCUCCCUCCUAAGGAGAAGACUACGGGUUCGAGUCCCGUAUGGAACG [G48A C66U],0.97
7,GUUCCGUUGGCGUAAUGGUAACGCGUCUCCCUCCUAAGGAGAAGACUACGGGUUCGAGUCCCGGACGGAACG [G48A U64G],1
8,GUUCCGUUGGCGUAAUGGUAACGCGUCUCCCUCCUAAGGAGAAGACUACGGGUUCGAGUCCCGUACAGAACG [G48A G67A],0.91
9,GUUCCGUUGGCGUAAUGGUAACGCGUCUCCCUCCUAAGGAGAAGACUACGGGUUCGAGUCCCGUACCGAACG [G48A G67C],1.02
10,GUUCCGUUGGCGUAAUGGUAACGCGUCUCCCUCCUAAGGAGAAGACUCUGGGUUCGAGUCCCGUACGGACCG [G48C C49U A70C],0.592
11,GUUCCGUUGGCGUAAUGGUAACGCGUCUCCCUCCUAAGGAGAAGACGGCGGAUUCGAGUCACGUACCGAACG [U47G G52A C61A G67C],≤ 0.5
12,GUUCCGUUGGCGUAAUGGUAACGCGUCUCCCUCCUAAGGAGAAGACUACGGGUUCGAGUCCCGUAAGUACCG [G48A C66A G68U A70C],≤ 0.5
13,GUUCCGUUGGCGUAAUGGUAACGCGUCUCCCUCCUAAGGAGAAGACUCCGGGUUCGAGUCCUGUACGGAACG [G48C C62U],0.899
14,GUUCCGUUGGCGUAAUGGUAACGCGUCUCCCUCCUAAGGAGAAGACUACGGGUUCGAGUUCCGUACGGAUCG [G48A C60U A70U],0.71
15,GUUCCGUUGGCGUAAUGGUAACGCGUCUCCCUCCUAAGGAGAAGACGGCGGGUUCGAGUCCUGUACGGAACG [U47G C62U],0.633
16,GUUCCGUUGGCGUAAUGGUAACGCGUCUCCCUCCUAAGGAGAAGACUCCGGGUUCAAGUCCCGUACGGAACG [G48C G56A],0.905
17,GUUCCGUUGGCGUAAUGGUAACGCGUCUCCCUCCUAAGGAGAAGACUCCGGGUUCGAGUCCCGUAAGGAACG [G48C C66A],0.633
18,GUUCCGUUGGCGUAAUGGUAACGCGUCUCCCUCCUAAGGAGAAGACUACGGGUUCGAGUCCCGUACGUCACG [G48A G68U A69C],0.524
19,GUUCCGUUGGCGUAAUGGUAACGCGUCUCCCUCCUAAGGAGAAGACUACGGGUACGAGUCCCGUACGGAACG [G48A U54A],0.692

row,Variant,yeast fitness
1,GUUCCGUUGGCGUAAUGGUAACGCGUCUCCCUCCUAAGGAGAAGACUCCGGGUUCGAGUCCCGUACGGAUCG [G48C A70U],1
2,GUUCCGUUGGCGUAAUGGUAACGCGUCUCCCUCCUAAGGAGAAGACUCCGGGUUCGAGUCCCGUACAGAACG [G48C G67A],0.873
3,GUUCCGUUGGCGUAAUGGUAACGCGUCUCCCUCCUAAGGAGAAGACUCCGGGUUCGAGUCCCGUACUGAACG [G48C G67U],0.811
4,GUUCCGUUGGCGUAAUGGUAACGCGUCUCCCUCCUAAGGAGAAGACGGCAGGUUAAAGUCCCGUACGGAACG [U47G G50A C55A G56A],0.533
5,GUUCCGUUGGCGUAAUGGUAACGCGUCUCCCUCCUAAGGAGAAGACUACGGGUUUGGGUCCCGUACGCAACG [G48A C55U A57G G68C],≤ 0.5
6,GUUCCGUUGGCGUAAUGGUAACGCGUCUCCCUCCUAAGGAGAAGACUACGAGUUCGAGUCCCGUACGGUACG [G48A G51A A69U],0.755
7,GUUCCGUUGGCGUAAUGGUAACGCGUCUCCCUCCUAAGGAGAAGACUCCGGGUUCGAGUCCCCUACGGAACG [G48C G63C],0.705
8,GUUCCGUUGGCGUAAUGGUAACGCGUCUCCCUCCUAAGGAGAAGACGGCGGGUUCGAGACCCGUACGGAACG [U47G U59A],0.543
9,GUUCCGUUGGCGUAAUGGUAACGCGUCUCCCUCCUAAGGAGAAGACUAAGGGUUCGAGUCCCGUACGGAACG [G48A C49A],0.969
10,GUUCCGUUGGCGUAAUGGUAACGCGUCUCCCUCCUAAGGAGAAGACUACGGGUUCGAGUCCCGUGCGGAACG [G48A A65G],0.981
11,GUUCCGUUGGCGUAAUGGUAACGCGUCUCCCUCCUAAGGAGAAGACUCCGGCUUCGAGUCCCGUACGGAACG [G48C G52C],0.552
12,GUUCCGUUGGCGUAAUGGUAACGCGUCUCCCUCCUAAGGAGAAGACUACGGGCUCGAGUAUCGUACGGAACG [G48A U53C C60A C61U],≤ 0.5
13,GUUCCGUUGGCGUAAUGGUAACGCGUCUCCCUCCUAAGGAGAAGACUACGGGUUCGAAGCCCGUACAGAACG [G48A G58A U59G G67A],≤ 0.5
14,GUUCCGUUGGCGUAAUGGUAACGCGUCUCCCUCCUAAGGAGAAGACUCCAGGUUCGAGUCCCGUACGGAACG [G48C G50A],0.651
15,GUUCCGUUGGCGUAAUGGUAACGCGUCUCCCUCCUAAGGAGAAGACUACGGGUCCGAGUCCCGUAUGGAACG [G48A U54C C66U],≤ 0.5
16,GUUCCGUUGGCGUAAUGGUAACGCGUCUCCCUCCUAAGGAGAAGACUACGGGUUCGGGUCUUGUACGGAACG [G48A A57G C61U C62U],≤ 0.5
17,GUUCCGUUGGCGUAAUGGUAACGCGUCUCCCUCCUAAGGAGAAGACUACGGGUUCGAGUCGCGUACGGCACG [G48A C61G A69C],0.603
18,GUUCCGUUGGCGUAAUGGUAACGCGUCUCCCUCCUAAGGAGAAGACUACGGCUUCGCGUCCAGUACGGAACG [G48A G52C A57C C62A],≤ 0.5
19,GUUCCGUUGGCGUAAUGGUAACGCGUCUCCCUCCUAAGGAGAAGACUACGGGUUCCAGUCCCGUGCGGAACG [G48A G56C A65G],0.543
